For one data set, the system named is Blood. Kind of data set: Drug uptake in ICR mouse blood at 370 kBq/100 ul, iv at 10 mins by gamma-counting analysis. The format is ADME, organism-based. The note with it: in vivo. In outline: (§1)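 Male ICR mice (5 weeks, about 20 g) got 18F tracer in saline (370 KBq per 100 μL) via tail vein; n = 5 per time point, killed at 2, 10, 30, 60 min. Organs weighed and γ-counted; percent dose per gram wet tissue from comparison with diluted injectate aliquots.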

The nature of data set [1]: n-Octanol-PBS buffer partition coefficient, log D of the compound at 1.5 MBq after 3 mins at pH 7.4. The format is physicochemical. In outline: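 The tracer was partitioned between n-octanol and PBS by vortexing for 3 min at room temperature, then centrifuged for 5 min at 3000 rpm. Samples of the octanol (50 μL) and aqueous (500 μL) layers were counted. log D is the log of the octanol/PBS counts-per-gram ratio. The octanol layer was repartitioned until values were consistent. Measured in triplicate and repeated three times.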

Data set [2] has as its system Spleen. As to the kind of experiment: Drug uptake in ICR mouse spleen at 370 kBq/100 ul, iv at 2 mins by gamma-counting analysis. The settings on record: in vivo. Format: ADME, organism-based. In outline: as §1
The subject of data set [3] is Lung. Kind of data set: Drug uptake in ICR mouse lung at 370 kBq/100 ul, iv at 10 mins by gamma-counting analysis. Format: ADME, organism-based. The settings on record: in vivo. In outline: as §1
The subject of data set [4] is Brain. Kind of data set: Ratio of drug uptake in brain at 2 mins to drug uptake in brain at 60 mins in ICR mouse at 370 KBq/100 ul, iv. The format is ADME, organism-based. The settings on record: in vivo. The method, boiled down:
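Normal male ICR mice (5 weeks, about 20 g) received the ¹⁸F tracer in saline (370 KBq per 100 μL) by tail-vein injection. Groups of n = 5 were killed at 2, 10, 30 and 60 min. Organs were removed, weighed and γ-counted against diluted aliquots of the injectate, giving % dose per gram. Stomach and intestine were expressed per organ. The brain ratio is 2 min/60 min uptake. Values are mean ± SD.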

The test system of data set [5] is Heart. Kind of data set: Drug uptake in ICR mouse heart at 370 kBq/100 ul, iv at 10 mins by gamma-counting analysis. Format: ADME, organism-based. The note with it: in vivo. The method, boiled down:
as §1

Data set [6] relates to Liver. Kind of data set: Drug uptake in ICR mouse liver at 370 kBq/100 ul, iv at 60 mins by gamma-counting analysis. The format is ADME, organism-based. The note with it: in vivo, 1 h. The method, boiled down: as §1
Data set [7] concerns Spleen. Kind of data set: Drug uptake in ICR mouse spleen at 370 kBq/100 ul, iv at 60 mins by gamma-counting analysis. The format is ADME, organism-based. The settings on record: in vivo, 1 h. The method, boiled down:
as §1

The test system of data set [8] is Intestine. Kind of data set: Drug uptake in ICR mouse intestine assessed per organ at 370 kBq/100 ul, iv at 10 mins by gamma-counting analysis. The note with it: in vivo. The format is ADME, organism-based. The method, boiled down: (§2)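 Male ICR mice (5 weeks, about 20 g) got 18F tracer in saline (370 KBq per 100 μL) via tail vein; n = 5 per time point, killed at 2, 10, 30, 60 min. Organs removed and γ-counted against diluted injectate; expressed as % injected dose per organ.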

Data set [9] has as its system Brain. As to the kind of experiment: Drug uptake in ICR mouse brain at 370 kBq/100 ul, iv at 60 mins by gamma-counting analysis. The settings on record: in vivo, 1 h. Format: ADME, organism-based. In outline: as §1
The subject of data set [10] is Heart. Kind of data set: Drug uptake in ICR mouse heart at 370 kBq/100 ul, iv at 60 mins by gamma-counting analysis. Format: ADME, organism-based. The settings on record: in vivo, 1 h. The method, boiled down:
as §1

The subject of data set [11] is Intestine. Kind of data set: Drug uptake in ICR mouse intestine assessed per organ at 370 kBq/100 ul, iv at 2 mins by gamma-counting analysis. Format: ADME, organism-based. The settings on record: in vivo. The method, boiled down: as §2
The test system of data set [12] is Lung. As to the kind of experiment: Drug uptake in ICR mouse lung at 370 kBq/100 ul, iv at 2 mins by gamma-counting analysis. The note with it: in vivo. Format: ADME, organism-based. In outline:
as §1

Data set [13] concerns Bone. As to the kind of experiment: Drug uptake in ICR mouse bone at 370 kBq/100 ul, iv at 60 mins by gamma-counting analysis. The format is ADME, organism-based, Bone element. The note with it: in vivo, 1 h. The method, boiled down: as §1
Data set [14] deals with Brain. As to the kind of experiment: Drug uptake in wild type C57BL6 mouse brain at 370 KBq/100 ul after 1 hr by autoradiographic analysis. The format is ADME, tissue-based. The settings on record: in vitro. In outline: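 Paraffin brain sections from 12-month-old male control C57BL6 mice were deparaffinized through xylene and graded ethanol, then held in PBS (0.2 M, pH 7.4) for 30 min. They were incubated with the ¹⁸F tracer (370 KBq per 100 μL) for 1 h at room temperature. Sections were washed in 40% EtOH, rinsed with water for 1 min, dried, and exposed to a phosphor plate for 2 h. The same sections were then stained with thioflavin S.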

The test system of data set [15] is Bone. As to the kind of experiment: Drug uptake in ICR mouse bone at 370 kBq/100 ul, iv at 30 mins by gamma-counting analysis. The settings on record: in vivo, 0.5 h. Format: ADME, organism-based, Bone element. The method, boiled down:
as §1

Data set [16] has as its system Brain. As to the kind of experiment: Drug uptake in ICR mouse brain at 370 kBq/100 ul, iv at 30 mins by gamma-counting analysis. The settings on record: in vivo, 0.5 h. The format is ADME, organism-based. The method, boiled down: as §1
In data set [17] the test system is Lung. As to the kind of experiment: Drug uptake in ICR mouse lung at 370 kBq/100 ul, iv at 60 mins by gamma-counting analysis. The note with it: in vivo, 1 h. The format is ADME, organism-based. In outline: as §1
The test system of data set [18] is Kidney. As to the kind of experiment: Drug uptake in ICR mouse kidney at 370 kBq/100 ul, iv at 2 mins by gamma-counting analysis. Format: ADME, organism-based. The note with it: in vivo. In outline: as §1
Data set [19] deals with Kidney. As to the kind of experiment: Drug uptake in ICR mouse kidney at 370 kBq/100 ul, iv at 30 mins by gamma-counting analysis. The format is ADME, organism-based. The settings on record: in vivo, 0.5 h. In outline: as §1
Data set [20] has as its system Intestine. As to the kind of experiment: Drug uptake in ICR mouse intestine assessed per organ at 370 kBq/100 ul, iv at 30 mins by gamma-counting analysis. The format is ADME, organism-based. The note with it: in vivo, 0.5 h. The method, boiled down: as §2
In data set [21] the test system is Liver. As to the kind of experiment: Drug uptake in ICR mouse liver at 370 kBq/100 ul, iv at 10 mins by gamma-counting analysis. The format is ADME, organism-based. The settings on record: in vivo. The method, boiled down:
as §1

We go through one compound from ChEMBL document CHEMBL2177098, “Synthesis and evaluation of novel ¹⁸F labeled 2-pyridinylbenzoxazole and 2-pyridinylbenzothiazole derivatives as ligands for positron emission tomography (PET) imaging of β-amyloid plaques” (J Med Chem, 2012).

Broadly, the logD is lipophilicity at a set pH, counting ionised and neutral species. Low values mean a more hydrophilic compound, high ones a more lipophilic compound. With `CN(C)c1ccc(-c2nc3cc(OCC[18F])ccc3o2)cn1`, the Drug uptake in the data set on Blood was 2.05 % ID/g; in the data set with Spleen [2], 3.22 % ID/g; in the data set on Lung [3], 2.58 % ID/g; with Heart [5], 2.44 % ID/g; in the data set with Liver [6], 3.19 % ID/g; in the data set on Spleen [7], 1.32 % ID/g. For the same compound, the Drug uptake with Intestine [8] is recorded as 21.45 %ID; in the data set with Brain [9] it was 1.47 % ID/g; in the data set on Heart [10], 1.93 % ID/g; in the data set on Intestine [11], 8.41 %ID; with Lung [12], 5.53 % ID/g; with Bone [13], 1.88 % ID/g. The Drug uptake result in the data set on Brain [14] is reported as “Not Active”; in the data set with Bone [15] it was 1.56 % ID/g; in the data set on Brain [16], 1.76 % ID/g; in the data set on Lung [17], 1.79 % ID/g; in the data set with Kidney [18] it was 8.48 % ID/g; with Kidney [19], 2.44 % ID/g. In addition, the Drug uptake with Intestine [20] came to 38.88 %ID; with Liver [21], 10.72 % ID/g. This compound gave a logD at 0.05 h in data set [1] of 3.53. Also, the Ratio in the data set with Brain [4] came out at 4.95.
